Measurements gathered from unrelated publications.
Effect on: metabolic stability
Species: human

| SMILES | test system | conditions | endpoint | value |
| --- | --- | --- | --- | --- |
| CCCCN(CCCC)CCCOc1ccc2c(=O)c3c([nH]c2c1)CCCC3 | liver microsomes | 1 µM, pH 7.4 | microsomal CLint | 91.8 µL/min/mg |
| C[C@H](O)c1cnc(NS(=O)(=O)c2ccc(C(F)(F)F)c(Cl)c2)nc1 | hepatocytes | 1 µM | hepatocyte CLint | < 3 µL/min/10⁶ cells |
| CNS(=O)(=O)c1ccc(Nc2ncc(C(F)(F)F)c([C@H]3CC[C@](C)(O)CC3)n2)c(C)c1 | liver microsomes | 1 µM | scaled CLint | < 14 mL/min/kg |
| COCC(=O)N1CCC[C@H](C(=O)NCc2nc(-c3ccc(F)cc3)cs2)C1 | liver microsomes | 0.5 µM | microsomal CLint | 14 µL/min/mg |
| Cc1cc(S(=O)(=O)N[C@H]2CC[C@H](CN3CCN(c4cccc(NC5CCC(=O)NC5=O)c4)CC3)CC2)ccc1Nc1ncc(C(F)(F)F)c(N2CCC[C@](C)(O)C2)n1 (stereo partly drawn) | liver microsomes | 1 µM | scaled CLint | < 14 mL/min/kg |
| O=c1c2c([nH]c3cc(Oc4cccc(OC(F)(F)F)c4)ccc13)CCCC2 | liver microsomes | 1 µM, pH 7.4 | microsomal CLint | 1.66 µL/min/mg |
| Cc1cc(S(=O)(=O)N[C@]2(C)C[C@H](N3CCN(CC4CCN(c5ccc6c(c5F)n(C)c(=O)n6C5CCC(=O)NC5=O)CC4)CC3)C2)ccc1Nc1ncc(C(F)(F)F)c(N2CCC[C@](C)(O)C2)n1 (stereo partly drawn) | liver microsomes | 1 µM | scaled CLint | 251 mL/min/kg |
| CCCN(CCC)CCCOc1ccc2c(=O)c3c([nH]c2c1)CCCC3 | liver microsomes | 1 µM, pH 7.4 | microsomal CLint | 37.1 µL/min/mg |
| Cc1cc(S(=O)(=O)NC2CC(N3CCN(CC4CCN(c5ccc(NC6CCC(=O)NC6=O)cc5C)CC4)CC3)C2)ccc1Nc1ncc(C(F)(F)F)c(N2CCC[C@](C)(O)C2)n1 (stereo partly drawn) | liver microsomes | 1 µM | scaled CLint | 15 mL/min/kg |
| C[C@H]1[C@@H](C(=O)NCc2nc(-c3ccc(C#N)cc3)cs2)CCCN1C(=O)[C@H]1CCO1 | liver microsomes | 0.5 µM | microsomal CLint | 131 µL/min/mg |
| O=c1c2ccc(OCc3cccc(OC(F)(F)F)c3)cc2[nH]c2ccc(Cl)c(F)c12 | liver microsomes | 1 µM, pH 7.4 | microsomal CLint | 1.24 µL/min/mg |
| Cc1ccc(-c2csc(CNC(=O)[C@H]3CCCN(C(=O)[C@H]4CCC(C)(C)O4)[C@H]3C)n2)cn1 | liver microsomes | 0.5 µM | microsomal CLint | 155 µL/min/mg |
| Cc1cc(S(=O)(=O)NC2CC(N3CCN(CC4CCN(c5cccc6c5n(C)c(=O)n6C5CCC(=O)NC5=O)CC4)C4(CC4)C3)C2)ccc1Nc1ncc(C(F)(F)F)c(N2CCC[C@](C)(O)C2)n1 (stereo partly drawn) | liver microsomes | 1 µM | scaled CLint | 34 mL/min/kg |
| COCC(=O)N1CCC[C@H](C(=O)NCc2nc(-c3ccccc3)cs2)C1 | hepatocytes | 0.5 µM | scaled CLint | 29 mL/min/kg |
| Cc1cc(S(=O)(=O)N[C@H]2CC[C@H](CN3CCN(c4ccc(NC5CCC(=O)NC5=O)cc4F)CC3)CC2)ccc1Nc1ncc(C(F)(F)F)c(N2CCC[C@](C)(O)C2)n1 (stereo partly drawn) | liver microsomes | 1 µM | scaled CLint | < 14 mL/min/kg |
| CNc1ccc(C(N)=O)cn1 | hepatocytes | 1 µM, pH 7.4 | hepatocyte CLint | 3 µL/min/10⁶ cells |
| CNC(C)(C)COCC(=O)N1CCC[C@H](C(=O)NCc2nc(-c3ccc(C(F)(F)F)cc3)cs2)C1 | liver microsomes | 0.5 µM | microsomal CLint | 12 µL/min/mg |
| C[C@]1(O)CCCN(c2nc(Nc3ccc(S(=O)(=O)N[C@H]4CC[C@H](CN5CCN(c6ccc(C7CCC(=O)NC7=O)cc6F)CC5)CC4)cc3F)ncc2C(F)(F)F)C1 (stereo partly drawn) | liver microsomes | 1 µM | scaled CLint | < 14 mL/min/kg |
| N[C@H](COCC(=O)N1CCC[C@H](C(=O)NCc2nc(-c3ccc(C(F)(F)F)cc3)cs2)C1)c1ccccc1 | liver microsomes | 0.5 µM | microsomal CLint | 80 µL/min/mg |
| CCCN(CCC)CCNc1ccc2c(=O)c3c([nH]c2c1)CCCC3 | liver microsomes | 1 µM, pH 7.4 | microsomal CLint | 21.4 µL/min/mg |
| CCOCC(=O)N1CCC[C@H](C(=O)NCc2nc(-c3ccc(C)nc3)cs2)C1 | hepatocytes | 0.5 µM | scaled CLint | 33 mL/min/kg |
| O=c1c2ccc(Oc3ccc(OC(F)(F)F)cc3)cc2[nH]c2cc(Cl)c(F)cc12 | liver microsomes | 1 µM, pH 7.4 | microsomal CLint | 5.07 µL/min/mg |
| C=CCn1c(=O)c2cnc(Nc3ccc(N4CCN(C)CC4)cc3)nc2n1-c1cccc(C(C)(C)O)n1 | liver microsomes |  | scaled CLint | 77 mL/min/kg |
| O=c1c2ccc(OCc3ccc(C(F)(F)F)cc3)cc2[nH]c2cc(Cl)cc(F)c12 | liver microsomes | 1 µM, pH 7.4 | microsomal CLint | 6.71 µL/min/mg |
| CNS(=O)(=O)c1ccc(Nc2ncc3cc(Cl)c(=O)n(C4CCCC4)c3n2)c(C)c1 | liver microsomes | 1 µM | scaled CLint | 100 mL/min/kg |
| COCC(=O)N1CCC[C@H](C(=O)NCc2nc(-c3ccc(C#N)cc3)cs2)C1 | liver microsomes | 0.5 µM | scaled CLint | 12 mL/min/kg |
| O=c1c2c([nH]c3cc(OCc4ccc(OC(F)(F)F)cc4)ccc13)CCCC2 | liver microsomes | 1 µM, pH 7.4 | microsomal CLint | 36.5 µL/min/mg |
